Test results as given in ChEMBL document CHEMBL1126891 (J Med Chem, 1993).

Experiments:
[1] = system: Human alphaherpesvirus 2; assay: Inhibitory activity against Herpes simplex virus 2 in vero cells at 100 uM; assay type: functional; conditions: Human alphaherpesvirus 2, Vero
[2] = biological target: T1, DNA polymerase alpha catalytic subunit (Homo sapiens, UniProt P09884); assay: Percent inhibition of DNA polymerase alpha at 100 uM
T1 sequence (P09884 whole entry): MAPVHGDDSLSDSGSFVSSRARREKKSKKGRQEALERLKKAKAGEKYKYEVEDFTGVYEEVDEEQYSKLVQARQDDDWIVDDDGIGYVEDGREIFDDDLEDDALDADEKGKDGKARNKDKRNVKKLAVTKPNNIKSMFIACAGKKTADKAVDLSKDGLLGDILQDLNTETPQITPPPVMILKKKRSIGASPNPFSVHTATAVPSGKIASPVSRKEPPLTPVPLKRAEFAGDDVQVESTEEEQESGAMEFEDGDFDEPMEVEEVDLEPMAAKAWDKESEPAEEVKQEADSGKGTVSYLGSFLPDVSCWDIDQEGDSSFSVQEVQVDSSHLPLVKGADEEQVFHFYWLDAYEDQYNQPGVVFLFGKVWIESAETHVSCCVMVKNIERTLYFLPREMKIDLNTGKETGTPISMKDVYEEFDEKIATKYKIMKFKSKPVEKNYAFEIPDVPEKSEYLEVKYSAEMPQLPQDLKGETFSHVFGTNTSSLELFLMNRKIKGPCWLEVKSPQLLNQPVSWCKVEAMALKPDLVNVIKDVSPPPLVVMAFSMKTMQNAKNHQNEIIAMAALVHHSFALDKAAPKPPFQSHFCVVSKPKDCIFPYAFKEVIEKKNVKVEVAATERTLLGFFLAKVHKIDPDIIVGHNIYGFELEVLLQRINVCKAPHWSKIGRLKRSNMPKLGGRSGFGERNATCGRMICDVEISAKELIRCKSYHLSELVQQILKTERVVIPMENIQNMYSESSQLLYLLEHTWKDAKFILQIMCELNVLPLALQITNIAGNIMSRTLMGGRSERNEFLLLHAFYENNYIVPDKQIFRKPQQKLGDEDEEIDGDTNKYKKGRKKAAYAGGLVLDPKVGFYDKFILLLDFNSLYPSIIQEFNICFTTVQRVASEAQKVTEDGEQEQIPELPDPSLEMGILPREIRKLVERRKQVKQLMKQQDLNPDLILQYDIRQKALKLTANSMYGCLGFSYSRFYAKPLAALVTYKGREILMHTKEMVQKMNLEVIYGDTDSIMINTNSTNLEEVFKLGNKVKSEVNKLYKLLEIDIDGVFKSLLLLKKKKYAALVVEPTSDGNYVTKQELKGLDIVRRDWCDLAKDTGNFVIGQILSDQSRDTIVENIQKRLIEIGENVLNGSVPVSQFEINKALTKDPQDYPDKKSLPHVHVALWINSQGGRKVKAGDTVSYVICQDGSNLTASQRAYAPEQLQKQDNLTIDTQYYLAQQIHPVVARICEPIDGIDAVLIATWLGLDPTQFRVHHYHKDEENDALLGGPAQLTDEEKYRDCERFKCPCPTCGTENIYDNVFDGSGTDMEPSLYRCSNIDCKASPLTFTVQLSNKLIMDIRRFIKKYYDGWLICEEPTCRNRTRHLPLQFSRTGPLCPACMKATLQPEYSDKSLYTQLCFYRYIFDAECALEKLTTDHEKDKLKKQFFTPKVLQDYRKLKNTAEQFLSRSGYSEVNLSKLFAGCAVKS

[3] = system: MRC5; assay: Inhibitory concentration against VZV in MRC5 cells; assay type: functional, cell-based; conditions: Homo sapiens
[4] = system: MRC5; assay: Inhibitory concentration against human cytomegalovirus (HCMV1) in MRC5 cells; assay type: functional, cell-based
[5] = system: Vero; assay: Cytotoxicity against vero cells; assay type: cell-based; conditions: Chlorocebus sabaeus
[6] = system: Vero; assay: Inhibitory concentration against HSV-1 in vero cells; assay type: functional, cell-based; conditions: Chlorocebus sabaeus
[7] = system: Vero; assay: Inhibitory concentration against HSV-2 in vero cells; assay type: functional, cell-based; conditions: Chlorocebus sabaeus
Summary of the method: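 HSV-2 plaque reduction assay in Vero cells; the value is reported as IC50 in µM.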

[8] = biological target: T1, DNA polymerase alpha catalytic subunit; assay: Effective concentration against DNA polymerase alpha; assay type: single protein
Summary of the method: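 DNA polymerase α enzyme assay using activated calf thymus DNA as template, with no NaCl or KCl added.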

[9] = Toxicity observed in vero cells; assay type: cell-based; conditions: Chlorocebus sabaeus
[10] = system: Nucleic Acid; assay: Effective concentration against DNA polymerase of Herpes simplex virus 2 (HSV-2); assay type: nucleic-acid assay, Human alphaherpesvirus 2

Which inhibition at 100 µM [1] does the source give for C[C@@]1(CO)[C@H](O)CC[C@]2(C)C3=C[C@H](O)[C@H](CO)C[C@@H]3CC[C@@H]12 here?
Its inhibition at 100 µM is 0%.

What does the source list for COc1ccc2c(c1)[C@@]1(C)CCC[C@@](C)(C(=O)O)[C@@H]1CC2?
inhibition at 100 µM [1]: 31%; inhibition [2]: 4%

For C[C@@]1(CO)CCC[C@]2(C)c3cc(O)c(CO)cc3CC[C@@H]12, which inhibition at 100 µM [1] is on record?
Its inhibition at 100 µM is 0%.

For COc1cc2c(cc1CO)CC[C@H]1[C@](C)(C(=O)O)CCC[C@]21C, which inhibition at 100 µM [1] is on record?
The inhibition at 100 µM was 13%.

For C[C@@]1(CO)[C@@H](O)CC[C@@]2(C)c3cc(O)c(CO)cc3CC[C@@H]12, which IC50 [3] is on record?
Its IC50 is greater than 100 µM.

And the IC50 [4]?
Its IC50 is greater than 100 µM.

And the IC50 [5]?
The IC50 was greater than 500 µM.

What about the IC50 [6] of the same molecule?
Its IC50 is greater than 200 µM.

And the IC50 [7]?
Its IC50 is greater than 100 µM.

Which IC50 [3] does the source give for C[C@@]1(CO)[C@H](O)CC[C@@]2(C)c3cc(O)c(CO)cc3CC[C@@H]12 here?
The IC50 was greater than 100 µM.

And the IC50 [4]?
Its IC50 is greater than 100 µM.

What about the IC50 [5] of the same molecule?
The IC50 was greater than 500 µM.

What about the IC50 [6] of the same molecule?
Its IC50 is 222 µM.

What about the IC50 [7] of the same molecule?
The IC50 was greater than 100 µM.

Which inhibition at 100 µM [1] does the source give for COc1ccc2c(c1)[C@@]1(C)CC[C@@H](O)[C@@](C)(CO)[C@@H]1CC2 here?
Its inhibition at 100 µM is 36%.

Which EC50 [8] does the source give for C[C@@]1(CO)[C@H](O)CC[C@]2(C)c3cc(O)c(CO)cc3CC[C@@H]12 here?
Its EC50 is 4 µM.

What about the IC50 [3] of the same molecule?
Its IC50 is greater than 100 µM.

And the IC50 [4]?
The IC50 was 76 µM.

And the IC50 [5]?
The IC50 was greater than 500 µM.

And the IC50 [6]?
The IC50 was 133 µM.

What about the IC50 [7] of the same molecule?
The IC50 was greater than 100 µM.

And the inhibition at 100 µM [1]?
The inhibition at 100 µM was 90%.

Which results are given for C[C@@]1(CO)[C@H](O)CC[C@]2(C)c3cc(O)ccc3CC[C@@H]12?
EC50 [8]: 8 µM; inhibition at 100 µM [1]: 25%

For COc1cc2c(cc1CO)CC[C@H]1[C@](C)(CO)CCC[C@]21C, which inhibition [9] is on record?
The inhibition was 100%.

What about the inhibition [2] of the same molecule?
Its inhibition is 3%.

What does the source list for COc1cc2c(cc1CO)CC[C@H]1[C@](C)(CO)[C@H](O)CC[C@]21C?
IC50 [3]: > 100 µM; IC50 [4]: > 100 µM; IC50 [5]: > 500 µM; IC50 [6]: > 100 µM; IC50 [7]: > 100 µM

With C[C@@]1(C(=O)O)CCC[C@]2(C)c3cc(O)c(CO)cc3CC[C@@H]12 as the molecule, how does the inhibition at 100 µM [1] read?
Its inhibition at 100 µM is 15%.

Which inhibition [9] does the source give for COC(=O)[C@]1(C)CCC[C@]2(C)c3cc(OC)c(C=O)cc3CC[C@@H]12 here?
Its inhibition is 100%.

For COC(=O)[C@]1(C)CCC[C@]2(C)c3cc(OC)c(CO)cc3CC[C@@H]12, which inhibition at 100 µM [1] is on record?
Its inhibition at 100 µM is 100%.

For C[C@@]1(CO)[C@@H](O)CC[C@]2(C)c3cc(O)c(CO)cc3CC[C@@H]12, which EC50 [8] is on record?
The EC50 was 7 µM.

And the IC50 [3]?
The IC50 was greater than 100 µM.

What about the IC50 [4] of the same molecule?
Its IC50 is greater than 100 µM.

What about the IC50 [5] of the same molecule?
Its IC50 is greater than 500 µM.

And the IC50 [6]?
Its IC50 is 198 µM.

And the IC50 [7]?
The IC50 was greater than 100 µM.

What about the inhibition at 100 µM [1] of the same molecule?
The inhibition at 100 µM was 19%.

With COc1ccc2c(c1)[C@@]1(C)CCC[C@@](C)(N)[C@@H]1CC2 as the molecule, how does the EC50 [8] read?
Its EC50 is 1 µM.

And the inhibition at 100 µM [1]?
Its inhibition at 100 µM is 100%.

For COc1ccc2c(c1)[C@@]1(C)CC[C@H](O)[C@@](C)(CO)[C@@H]1CC2, which inhibition at 100 µM [1] is on record?
Its inhibition at 100 µM is 10%.

For C[C@@]1(CO)[C@@H](O)CC[C@]2(C)c3cc(O)ccc3CC[C@@H]12, which inhibition at 100 µM [1] is on record?
Its inhibition at 100 µM is 34%.

With C[C@@]1(C(=O)O)CCC[C@]2(C)c3cc(O)c(C=O)cc3CC[C@@H]12 as the molecule, how does the EC50 [8] read?
Its EC50 is 5 µM.

And the inhibition at 100 µM [1]?
The inhibition at 100 µM was 0%.

Which IC50 [3] does the source give for COc1cc2c(cc1CO)CC[C@H]1[C@](C)(CO)[C@@H](O)CC[C@]21C here?
Its IC50 is greater than 100 µM.

What about the IC50 [4] of the same molecule?
Its IC50 is greater than 100 µM.

What about the IC50 [5] of the same molecule?
The IC50 was greater than 500 µM.

What about the IC50 [6] of the same molecule?
The IC50 was greater than 100 µM.

And the IC50 [7]?
The IC50 was greater than 100 µM.

Which EC50 [10] does the source give for C[C@@]1(CO)[C@H](O)CC[C@@]2(C)[C@H]1CC[C@H]1C[C@@H]3C[C@@]12CC[C@]3(O)CO [APHIDICOLIN] here?
Its EC50 is 5 µM.
